What all share (assay type): functional
Assay [1] deals with Meriones unguiculatus. Briefly: Percent reduction of Haemonchus contortus in immunosuppressed jird (Meriones unguiculatus) when CDP administered 0.11 mg/jird orally. In short, it runs like this:
(§1)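 Jirds were immunosuppressed via medicated food; 5 days later each got ~1000 exsheathed infective H. contortus larvae (pre-incubated 1 h in Earle's balanced salt solution) per os. The strain was maintained in sheep. Jirds were randomized by cage (3/group) on day 10 post-inoculation. Compound was suspended in 17% DMSO/83% carboxymethylcellulose and given orally in 0.2 mL, with vehicle-only controls. Worms were recovered after 5 h incubation at 37 °C, fixed in formaldehyde and counted under a dissecting microscope. Percent clearance = (mean control − mean treated)/mean control × 100.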

For assay [2], the system named is Meriones unguiculatus. Briefly: Percent reduction of Haemonchus contortus in immunosuppressed jird (Meriones unguiculatus) when CDP administered 3 mg/jird orally. The essentials: as §1
Assay [3] deals with Meriones unguiculatus. The experiment in a line: Percent reduction of Haemonchus contortus in immunosuppressed jird (Meriones unguiculatus) when CDP administered 1 mg/jird orally. The essentials:
as §1

For assay [4], the system named is Meriones unguiculatus. The experiment in a line: Percent reduction of Haemonchus contortus in immunosuppressed jird (Meriones unguiculatus) when CDP administered 0.33 mg/jird orally. In short, it runs like this: as §1
Assay [5] relates to Meriones unguiculatus. The experiment in a line: Percent reduction of Haemonchus contortus in immunosuppressed jird (Meriones unguiculatus) when CDP administered 5.75 mg/jird orally. In short, it runs like this: as §1
The subject of assay [6] is Meriones unguiculatus. Briefly: Percent reduction of Haemonchus contortus in immunosuppressed jird (Meriones unguiculatus) when CDP administered 2.75 mg/jird orally. The essentials:
as §1

These results are taken from ChEMBL document CHEMBL1144923, “Restricted conformation analogues of an anthelmintic cyclodepsipeptide” (2003).

`CC(C)C[C@H]1C(=O)O[C@H](Cc2ccccc2)C(=O)N(C)[C@@H](CC(C)C)C(=O)O[C@H](C)C(=O)N(C)[C@@H](CC(C)C)C(=O)O[C@H](Cc2ccccc2)C(=O)N(C)[C@@H](CC(C)C)C(=O)O[C@H](C)C(=O)N1C`: the Reduction with Meriones unguiculatus [1] came out at 100%.
Regarding `CC(C)C[C@H]1C(=O)O[C@H](Cc2ccccc2)C(=O)N(C)[C@@H](CC(C)C)C(=O)OC2CCCN(C2=O)[C@@H](CC(C)C)C(=O)O[C@H](Cc2ccccc2)C(=O)N(C)[C@@H](CC(C)C)C(=O)O[C@H](C)C(=O)N1C` (stereo partly specified), the Reduction in the assay on Meriones unguiculatus [1] is 36%; in the assay with Meriones unguiculatus [2] it was 99%; with Meriones unguiculatus [3], 89%; with Meriones unguiculatus [4], 75%.
For the compound `CC(C)C[C@H]1C(=O)O[C@H](Cc2ccccc2)C(=O)N(C)[C@@H](CC(C)C)C(=O)O[C@@H]2CCN(C2=O)[C@@H](CC(C)C)C(=O)O[C@H](Cc2ccccc2)C(=O)N(C)[C@@H](CC(C)C)C(=O)O[C@H](C)C(=O)N1C`, the results for the Reduction with Meriones unguiculatus [5] and in the assay with Meriones unguiculatus [6] were 89% and 69%, respectively.
Turning to `CC(C)C[C@H]1C(=O)O[C@H](Cc2ccccc2)C(=O)N(C)[C@@H](CC(C)C)C(=O)OC2CCCCN(C2=O)[C@@H](CC(C)C)C(=O)O[C@H](Cc2ccccc2)C(=O)N(C)[C@@H](CC(C)C)C(=O)O[C@H](C)C(=O)N1C` (stereo partly specified), the Reduction in the assay on Meriones unguiculatus [1] stood at 91%; in the assay on Meriones unguiculatus [2] it was 100%; in the assay with Meriones unguiculatus [3], 100%; in the assay on Meriones unguiculatus [4], 99%.
